# CAL PDZ FP-1: CAL PDZ (human) peptide binding inhibition. Q9HD26. inhibition, % at 24.9 µM. 300,000 compounds, 0.92% hits. purified CAL PDZ, TMR-peptide fluorescence polarization, 1 h;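 active means mean inhibition of at least 30% with at least half of replicates also reaching 30%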
# PvdQ inh: blocks Pseudomonas aeruginosa PvdQ acylase activity. purified PvdQ acylase, fluorescence plate reader. inhibition, % at 10 µM. 340,000 compounds, 0.063% hits. AID 488965; in the data active means inhibition above about 30%, passing the limit was not always enough
# miR122 inh: blocks miR-122 activity in Huh7 sensor cells; Huh7 miR-122 Renilla luciferase sensor, 48 h; neutral wells = 0, positive control = 100; activation (reporter increase), % at 12.5 µM; 340,000 compounds, 0.3% hits;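 active means mean replicate activation score at least 90 and every replicate individually at or above 90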;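 further: higher luciferase means less miR-122 activity so hits act as miR-122 inhibitors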
# CAL PDZ FP-2: human CAL PDZ-peptide interaction inhibition; Q9HD26; purified CAL PDZ, TMR-peptide fluorescence polarization, 1 h; inhibition, % at 20 µM; 330,000 compounds, 0.02% hits; AID 504414;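 active means highest replicate inhibition of at least 40%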
#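 System: tagged CAL PDZ domain. Schedule: 1 h room-temperature incubation prior to read. Signal: fluorescence polarization (mP). Measure: percent inhibition from loss of millipolarization.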
# Hits are given with their value; – = inactive; · = no result given; + = active, no number; [ ] = remark or other dose. This is a sample that favours compounds with a hit; in the whole collection about 0.95% have one here.
SMILES,CAL PDZ FP-1,PvdQ inh,miR122 inh,CAL PDZ FP-2
O=C(N/N=C/c1ccc(O)cc1)Nc1cccc2nsnc12,31,–,·,–
N#CC1=C(N)Oc2c(oc(CO)cc2=O)C1c1cccs1 (stereo not given),–,–,–,–
COC(=O)c1cccc(-n2nnnc2SCC(=O)Nc2nc3c(s2)CCCC3)c1,–,–,–,–
COC(=O)c1ccc(NC(=O)CNc2ccccc2)cc1,42.9,–,·,–
Cc1ccc(C(=O)N/N=C\c2ccccn2)cn1,+,–,·,–
CSCCC(NC(=O)c1ccco1)C(=O)NCc1ccc(F)cc1 (stereo not given),–,–,–,–
C=CCOc1ccc(Br)cc1CNCCO,98,–,·,–
COc1cc([N+](=O)[O-])ccc1NC(=O)NCC1CCN(Cc2ccc(Cl)cc2)CC1,46,–,–,·
CCCCOC(=O)/C(=C/C=C/c1ccccc1)NC(=O)c1ccccc1,–,–,–,–
O=C(Nc1ccc(Br)cn1)c1ccc(COc2c(F)c(F)cc(F)c2F)o1,35,–,–,–
CCC(=O)Nc1ccc(F)c(Cl)c1,–,–,–,–
COc1cc(S(=O)(=O)NCc2cccnc2)c(OC)cc1Br,–,–,108.2,–
COc1ccccc1N(CC(=O)N1CCCCC1C)S(=O)(=O)c1ccc(Cl)cc1 (stereo not given),·,·,128,·
Cc1c(NC2=NC(C)(C)Cc3ccccc32)c(=O)n(-c2ccccc2)n1C,–,–,–,–
COc1ccc(CNC(=O)COC(=O)CCOc2ccc(C)cc2)cc1,–,–,·,–
CC(C)Sc1nnc(NC(=O)c2ccco2)s1,56,–,·,–
Cc1ccc(/C=N/NC(=O)C[n+]2ccccc2)s1,–,–,·,–
COc1ccc(NC(=O)Nc2ccc3c(c2)CC(=O)N([C@H](C)CO)C[C@H](C)[C@@H](CN(C)C(=O)NC(C)C)O3)cc1,·,·,–,·
COc1ccc(-n2c(C)c(C(C)=O)c3cc(OCC(N)=O)ccc32)cc1,37.6,–,–,–
CCOC(=O)c1nn(-c2ccc(F)cc2)c(-c2ccccc2)c1C(=O)c1ccccc1,–,–,·,–
CCCCOC(=O)/C(=C\c1ccc([N+](=O)[O-])o1)NC(=O)c1ccccc1,40.8,–,–,·
CC(C)(C)NS(=O)(=O)c1ccc(OCC(=O)Nc2ccc3c(c2)OCCO3)cc1,–,–,111.8,–
COc1ccc(C(=O)N2CCCC(CCC(=O)NCc3ccc(F)c(F)c3)C2)o1 (stereo not given),51,–,–,–
CC(C)(C)c1ccc(C(=O)N/N=C/c2ccccn2)cc1,–,–,–,–
Cc1ccc(-n2nc(C)c3c2NC2=C(C(=O)CC(C)(C)C2)C3c2ccccc2OCC(=O)O)cc1 (stereo not given),–,–,·,–
SMILES,CAL PDZ FP-1,PvdQ inh,miR122 inh,CAL PDZ FP-2
CCCS(=O)(=O)c1nc(S(=O)(=O)c2ccc(C)cc2)c(N2CCC3(CC2)OCCO3)s1,57.1,–,–,–
CC(=O)C(Cc1ccccc1)NC(=O)CCl (stereo not given),–,–,·,–
CC(=O)N1CCN(S(=O)(=O)c2ccc(C)cc2)C1C(C)C (stereo not given),–,–,–,–
COc1ccc(NC(=O)Oc2cc(C)ccc2C(C)C)cc1,88.6,–,–,–
O=S(=O)(Nc1cccc(-c2ccc(N3CCOCC3)nn2)c1)c1cc(Cl)ccc1Cl,–,–,·,–
Cc1ccc(N2CCN(C(=O)CN3C(=O)c4ccccc4C3=O)CC2)cc1,–,–,–,–
Cc1ccc(/C=N/Nc2ccc(C(=O)O)cc2)s1,–,–,–,–
Cc1ccc(NC(=O)CN2C(=O)S/C(=C\c3ccccn3)C2=O)cc1,85,–,·,–
CC(C)C[C@H](NC(=O)NCCC1=CCCCC1)C(=O)O,–,–,·,–
O=C(COC(=O)CCc1ccc(S(=O)(=O)N2CCOCC2)cc1)NCc1ccccc1Cl,–,–,–,–
C[C@H](CO)N1C[C@H](C)[C@H](CN(C)Cc2ccc(-c3ccccc3)cc2)Oc2c(NC(=O)c3cnccn3)cccc2C1=O,·,·,–,·
CCc1ccc(S(=O)(=O)Nc2ccc(Cl)cn2)cc1,–,–,178.0,–
C[C@@H]1CCCCO[C@@H](CN(C)C(=O)Nc2ccc(F)cc2)[C@@H](C)CN([C@H](C)CO)C(=O)c2cc(NC(=O)NC3CCCCC3)ccc2O1,·,·,–,·
C[C@@H]1CN([C@H](C)CO)C(=O)c2cccc(NS(=O)(=O)c3cn(C)cn3)c2O[C@@H]1CN(C)S(=O)(=O)c1cn(C)cn1,·,·,–,·
Cc1ccccc1N=C(N)Nc1ccccc1C,·,–,–,–
CC(=O)Nc1ccc(S(=O)(=O)N2CCCCC2C(=O)O)cc1 (stereo not given),–,–,·,–
O=C(CN1C(=O)S/C(=C\c2ccccn2)C1=O)Nc1ccccc1,·,–,–,–
O=C(NC1CCCc2ccccc21)c1ccccc1 (stereo not given),–,–,·,–
COc1ccc(CN2CCC(n3nccc3NC(=O)C3CC3)CC2)c(OC)c1OC,71.3,–,–,–
COc1ccc(S(N)(=O)=O)cc1C(=O)NCC(C)(C)N1CCOCC1,–,–,–,–
Cc1nn2c3ccccc3nc2c2ccccc12,·,–,–,42.5
CCc1ccc(Oc2ncnc(N)c2[N+](=O)[O-])cc1,67,–,·,–
Cc1ccc(S(=O)(=O)Nc2cc3c(cc2N2CCOCC2)n(C)c(=O)c(=O)n3C)cc1,35.9,–,–,–
COc1ccc(CCN2C(=O)C(Oc3ccccc3C)C2c2ccc3c(c2)OCO3)cc1 (stereo not given),–,–,–,–
C[N+]1(CC(=O)OC2CCCCCCCCCCC2)CCCC1,97,–,·,–
SMILES,CAL PDZ FP-1,PvdQ inh,miR122 inh,CAL PDZ FP-2
COc1ccc(CN(C)C(=O)c2ccccc2OCc2c(C)noc2C)cc1OC,–,–,–,–
Cc1cc(OCC(=O)Nc2nnc(C3CC3)s2)ccc1C(C)C,45,–,·,–
CCCCn1c(=S)[nH]c2c(=O)n(C)c(=O)n(C)c21,·,·,–,·
CCc1ccccc1N(CC(=O)O)S(C)(=O)=O,43.5,–,–,·
Cc1ccc(C(=O)NN=C2CCCC2)cc1C,–,–,–,–
Cc1c(N/C(=N/S(=O)(=O)c2ccc(F)cc2)c2ccccc2)c(=O)n(-c2ccccc2)n1C,–,–,–,–
Cc1ccc([C@@H]2CC=C(C(=O)O)[C@H](c3ccccc3)N2S(=O)(=O)c2ccc(C)cc2)cc1,50.2,–,·,–
O=C(CSc1nnc(CNC(=O)c2cccs2)o1)Nc1ccccc1C(F)(F)F,103.1,–,–,–
COc1ccc(NC(=O)Cc2cccc(F)c2)cc1S(=O)(=O)Nc1ccccc1Cl,–,–,332.0,–
Nc1nc2c(s1)CCCCCCCCCC2,·,·,–,·
O=S(=O)(c1ccccc1)N1CCN(Cc2ccccc2)CC1,–,–,·,–
C=CCOc1cccc(C(=O)N2CCCC(CCC(=O)NCc3ccccc3F)C2)c1 (stereo not given),74,–,·,–
Cc1ccc(CC(=O)N(Cc2ccccc2)c2ccccn2)cc1,–,–,118.1,–
Cn1c(CN2CCCCC2)nc2cc(NC(=O)c3ccccc3Cl)ccc21,·,–,–,–
CCCc1nc(SCc2ccc(Cl)cc2Cl)n[nH]1,–,–,·,–

# High-throughput results: PubChem, Broad Institute
